Columns and labels:
[1] = Cytotoxicity against human H460M cancer cell line was determined after 144 hr; format: functional, cell-based; conditions: Cancer cell lines
Method in brief: (§1)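 MTT colorimetric assay. Cells seeded by growth characteristics and preincubated 24 h, then exposed to drug for 1 h or 144 h at 37 °C, 5% CO2. H460M, MKN45 and PC-3 were grown in RPMI 1640 with 10% FCS. HCT116 was grown in D-MEM with 10% FBS and 2 mM glutamine.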

[2] = tested on: MKN-45; test: Cytotoxicity against human MKN45 cancer cell line was determined after 144 hr; format: functional, cell-based; conditions: MKN-45, 144 h; method in brief: as §1
[3] = tested on: LoVo; test: Ratio of IC50 against sensitive LoVo cell line and that of doxorubicin resistance LoVo cell line was determined after 1 hr exposure; format: functional, Homo sapiens
[4] = tested on: LoVo; test: Cytotoxicity against doxorubicin resistant LoVo cell line was determined against 144 hrs; format: functional, cell-based; conditions: Homo sapiens
Method in brief: (§2)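 MTT assay on doxorubicin-sensitive LoVo and resistant LoVo/Dx cells, 24 h preincubation, then 1 h or 144 h drug exposure at 37 °C, 5% CO2. IC50 in nM. Resistance index is IC50 on LoVo/Dx divided by IC50 on LoVo.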

[5] = tested on: Nucleic Acid; test: Binding site preference is determined as the ratio of Poly (dA-dT)2 to Poly (dG-dC)2; format: nucleic-acid assay
Method in brief: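 Ethidium displacement fluorometry at pH 7.0 (10 mM Na2HPO4, 10 mM NaH2PO4, 1 mM EDTA) with 1.26 μM ethidium bromide and 1 μM [poly(dA-dT)]2 or [poly(dG-dC)]2, 20 °C. Ex 546 nm, em 595 nm, drug added serially from a DMSO stock. Preference taken from the [AT]/[GC] ratio of C50 values, counted significant only below 0.7 or above 1.3.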

[6] = tested on: SNB-19; test: Percent growth of CNS SNB-19 cell line was determined at 10e-5 M concentration after 48 hr of exposing; format: functional, Homo sapiens
Method in brief: (§3)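 NCI sulforhodamine B screen. Cells seeded by growth rate, 24 h drug-free, then 48 h exposure to 10^-8, 10^-6 or 10^-5 M. Protein-stain optical density expressed as percent growth relative to untreated control (100%); negative values indicate cell kill.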

[7] = tested on: HCT-116; test: Cytotoxicity against human HCT116 cancer cell line was determined after 144 hr; format: functional, cell-based; conditions: HCT-116, 144 h; method in brief: as §1
[8] = tested on: DU-145; test: Percent growth of prostate DU-145 cell line was determined at 10e-6 M concentration after 48 hr of exposing; format: functional, Homo sapiens
[9] = tested on: DU-145; test: Percent growth of prostate DU-145 cell line was determined at 10e-8 M concentration after 48 h of exposing; format: functional, Homo sapiens
[10] = Percent growth of melanoma LOX IMV1 cell line was determined at 10e-5 M concentration after 48 hr of exposing; format: functional, Homo sapiens; method in brief: as §3
[11] = Percent growth of melanoma LOX IMV1 cell line was determined at 10e-6 M concentration after 48 hr of exposing; format: functional, Homo sapiens; method in brief: as §3
[12] = Percent growth of melanoma LOX IMV1 cell line was determined at 10e-8 M concentration after 48 hr of exposing; format: functional, Homo sapiens; method in brief: as §3
[13] = tested on: LoVo; test: (§4) Cytotoxicity against doxorubicin resistant LoVo cell line was determined against 1 hour; format: functional, cell-based; conditions: Homo sapiens; method in brief: as §2
[14] = tested on: PC-3; test: Cytotoxicity against human PC3 cancer cell line was determined after 144 hr; format: functional, cell-based; conditions: PC-3, 144 h; method in brief: as §1
[15] = tested on: LoVo; test: Cytotoxicity against human LoVo cancer cell line was determined after 144 hr; format: functional, cell-based; method in brief: as §2
[16] = tested on: SNB-19; test: Percent growth of CNS SNB-19 cell line was determined at 10e-6 M concentration after 48 hr of exposing; format: functional, Homo sapiens; method in brief: as §3
[17] = tested on: SNB-19; test: Percent growth of CNS SNB-19 cell line was determined at 10e-8 M concentration after 48 hr of exposing; format: functional, Homo sapiens; method in brief: as §3
[18] = tested on: 786-0; test: Percent growth of renal 786-O cell line was determined at 10e-5 M concentration after 48 hr of exposing; format: functional, Homo sapiens; method in brief: as §3
[19] = tested on: 786-0; test: Percent growth of renal 786-O cell line was determined at 10e-6 M concentration after 48 h of exposing; format: functional, Homo sapiens; method in brief: as §3
[20] = tested on: 786-0; test: Percent growth of renal 786-O cell line was determined at 10e-8 M concentration after 48 h of exposing; format: functional, Homo sapiens; method in brief: as §3
[21] = tested on: MCF7; test: Percent growth of breast MCF-7 cell line was determined at 10e-6 M concentration after 48 h of exposing; format: functional, Homo sapiens
[22] = tested on: MCF7; test: Percent growth of breast MCF-7 cell line was determined at 10e-8 M concentration after 48 hr of exposing; format: functional, Homo sapiens
[23] = tested on: SW-620; test: Percent growth of colon SW-620 cell line was determined at 10e-5 M concentration after 48 hr of exposing; format: functional, Homo sapiens; method in brief: as §3
[24] = tested on: SW-620; test: Percent growth of colon SW-620 cell line was determined at 10e-6 M concentration after 48 hr of exposing; format: functional, Homo sapiens; method in brief: as §3
[25] = tested on: SW-620; test: Percent growth of colon SW-620 cell line was determined at 10e-8 M concentration after 48 hr of exposing; format: functional, Homo sapiens; method in brief: as §3
[26] = tested on: NCI-H460; test: Percent growth of lung NCI-H460 cell line was determined at 10e-5 M concentration after 48 hr of exposing; format: functional, Homo sapiens; method in brief: as §3
[27] = tested on: NCI-H460; test: Percent growth of lung NCI-H460 cell line was determined at 10e-6 M concentration after 48 hr of exposing; format: functional, Homo sapiens; method in brief: as §3
[28] = tested on: NCI-H460; test: Percent growth of lung NCI-H460 cell line was determined at 10e-8 M concentration after 48 hr of exposing; format: functional, Homo sapiens; method in brief: as §3
[29] = tested on: MOLT-4; test: Percent growth of leukemia MOLT-4 cell line was determined at 10e-5 M concentration after 48 hr of exposing; format: functional, Homo sapiens; method in brief: as §3
[30] = tested on: MOLT-4; test: Percent growth of leukemia MOLT-4 cell line was determined at 10e-6 M concentration after 48 h of exposing; format: functional, Homo sapiens; method in brief: as §3
[31] = tested on: MOLT-4; test: Percent growth of leukemia MOLT-4 cell line was determined at 10e-8 M concentration after 48 hr of exposing; format: functional, Homo sapiens; method in brief: as §3
[32] = tested on: OVCAR-4; test: Percent growth of ovarian OVCAR-4 cell line was determined at 10e-5 M concentration after 48 hr of exposing; format: functional, Homo sapiens; method in brief: as §3
[33] = tested on: OVCAR-4; test: Percent growth of ovarian OVCAR-4 cell line was determined at 10e-6 M concentration after 48 hr of exposing; format: functional, Homo sapiens; method in brief: as §3
[34] = tested on: OVCAR-4; test: Percent growth of ovarian OVCAR-4 cell line was determined at 10e-8 M concentration after 48 hr of exposing; format: functional, Homo sapiens; method in brief: as §3
[35] = tested on: DU-145; test: Percent growth of prostate DU-145 cell line was determined at 10e-5 M concentration after 48 hr of exposing; format: functional, Homo sapiens
[36] = Cytotoxicity against human LoVo cancer cell line was determined after 1 hr; format: cell-based; method in brief: as §2
[37] = Cytotoxicity against human H460M cancer cell line was determined after 1 hr; format: cell-based; conditions: Cancer cell lines; method in brief: as §1
[38] = Cytotoxicity against human MKN45 cancer cell line was determined after 1 hr; format: cell-based; conditions: Cancer cell lines; method in brief: as §1
[39] = Cytotoxicity against human HCT116 cancer cell line was determined after 1 hr; format: cell-based; conditions: HCT-116, 1 h; method in brief: as §1
[40] = tested on: HT-29; test: Cytotoxicity is determined as the concentration required to inhibit the growth of human colon adenocarcinoma (HT-29) cell line; format: functional, cell-based
[41] = tested on: MCF7; test: Percent growth of breast MCF-7 cell line was determined at 10e-5 M concentration after 48 hr of exposing; format: functional, Homo sapiens
[42] = Cytotoxicity against human PC3 cancer cell line was determined after 1 hr; format: cell-based; conditions: Cancer cell lines; method in brief: as §1
[43] = as §4; format: cell-based; conditions: Homo sapiens; method in brief: as §2

Compound: CN(C)CCN1Nc2c3ccccc3nc3c(C(=O)NCCCN(C)CCCNC(=O)c4ccc5c6c(c7ccccc7nc46)NN5CCN(C)C)ccc1c23
- IC50 [1]: 4.4 nM
- IC50 [2]: 0.6 nM
- Resistance index [3]: 24
- IC50 [4]: 400 nM
- Binding site preference [5]: 2.1
- Growth [6]: -31%
- IC50 [7]: 19 nM
- Growth [8]: -23%
- Growth [9]: 25%
- Growth [10]: -57%
- Growth [11]: 5%
- Growth [12]: 22%
- IC50 [13]: 3600 nM
- IC50 [14]: 6 nM
- IC50 [15]: 1.1 nM
- Growth [16]: -7%
- Growth [17]: 40%
- Growth [18]: -48%
- Growth [19]: 5%
- Growth [20]: 30%
- Growth [21]: 2%
- Growth [22]: 18%
- Growth [23]: -45%
- Growth [24]: 14%
- Growth [25]: 37%
- Growth [26]: -53%
- Growth [27]: -6%
- Growth [28]: 12%
- Growth [29]: -27%
- Growth [30]: 7%
- Growth [31]: 28%
- Growth [32]: -40%
- Growth [33]: -17%
- Growth [34]: 41%
- Growth [35]: -40%
- IC50 [36]: 150 nM
- IC50 [37]: 7.2 nM
- IC50 [38]: 6.8 nM
- IC50 [39]: 12 nM
- IC50 [40]: 3 nM
- Growth [41]: -35%
- IC50 [42]: 12 nM

Compound: CN(C)CCn1c(=O)c2ccc(NCCCN(C)CCCNc3ccc4c(=O)n(CCN(C)C)c(=O)n5c6ccc(O)cc6c(=O)c3c45)c3c(=O)c4cc(O)ccc4n(c1=O)c23
- IC50 [1]: < 0.001 nM
- IC50 [2]: < 0.001 nM
- Resistance index [3]: 8.3
- IC50 [4]: 59 nM
- Binding site preference [5]: 1.7
- Growth [6]: -17%
- IC50 [7]: < 0.001 nM
- Growth [8]: -6%
- Growth [9]: 32%
- Growth [10]: -77%
- Growth [11]: -50%
- Growth [12]: 20%
- IC50 [14]: 0.01 nM
- IC50 [43]: 810 nM
- IC50 [15]: 3.9 nM
- Growth [16]: -4%
- Growth [17]: 34%
- Growth [18]: -52%
- Growth [19]: 1%
- Growth [20]: 36%
- Growth [21]: -1%
- Growth [22]: 16%
- Growth [23]: -8%
- Growth [24]: 10%
- Growth [25]: 36%
- Growth [26]: -60%
- Growth [27]: -23%
- Growth [28]: 11%
- Growth [29]: -60%
- Growth [30]: -37%
- Growth [31]: -4%
- Growth [32]: -36%
- Growth [33]: -37%
- Growth [34]: 42%
- Growth [35]: -42%
- IC50 [36]: 98 nM
- IC50 [37]: < 0.001 nM
- IC50 [38]: < 0.001 nM
- IC50 [39]: 0.06 nM
- IC50 [40]: < 0.1 nM
- Growth [41]: -32%
- IC50 [42]: 2 nM

Compound: CN(C)CCn1c(=O)c2ccc(NCCCN(C)CCCNc3ccc4c(=O)n(CCN(C)C)c(=O)n5c6ccc([N+](=O)[O-])cc6c(=O)c3c45)c3c(=O)c4cc([N+](=O)[O-])ccc4n(c1=O)c23
- IC50 [1]: 0.19 nM
- IC50 [2]: 0.29 nM
- Resistance index [3]: 9
- IC50 [4]: 67 nM
- Binding site preference [5]: 2.4
- Growth [6]: -66%
- IC50 [7]: 1.1 nM
- Growth [8]: -13%
- Growth [9]: 35%
- Growth [10]: -69%
- Growth [11]: -56%
- Growth [12]: 16%
- IC50 [14]: 4.5 nM
- IC50 [43]: 380 nM
- IC50 [15]: 7.6 nM
- Growth [16]: -25%
- Growth [17]: 37%
- Growth [18]: -63%
- Growth [19]: -4%
- Growth [20]: 33%
- Growth [21]: -2%
- Growth [22]: 21%
- Growth [23]: -16%
- Growth [24]: 5%
- Growth [25]: 42%
- Growth [26]: -60%
- Growth [27]: -36%
- Growth [28]: 10%
- Growth [29]: -50%
- Growth [30]: -31%
- Growth [31]: -2%
- Growth [32]: -65%
- Growth [33]: -54%
- Growth [34]: 31%
- Growth [35]: -83%
- IC50 [36]: 42 nM
- IC50 [37]: 0.93 nM
- IC50 [38]: 1.3 nM
- IC50 [39]: 2.9 nM
- IC50 [40]: < 0.1 nM
- Growth [41]: -55%
- IC50 [42]: 11 nM

From ChEMBL document CHEMBL1138784, “Rational design, synthesis, and biological evaluation of bis(pyrimido[5,6,1-de]acridines) and bis(pyrazolo[3,4,5-kl]acridine-5-carboxamides) as new anticancer agents” (J Med Chem, 2004)
